The target of one assay is T1, URAT1 WT (Homo sapiens, UniProt Q96S37).
T1 sequence (Q96S37 1-553): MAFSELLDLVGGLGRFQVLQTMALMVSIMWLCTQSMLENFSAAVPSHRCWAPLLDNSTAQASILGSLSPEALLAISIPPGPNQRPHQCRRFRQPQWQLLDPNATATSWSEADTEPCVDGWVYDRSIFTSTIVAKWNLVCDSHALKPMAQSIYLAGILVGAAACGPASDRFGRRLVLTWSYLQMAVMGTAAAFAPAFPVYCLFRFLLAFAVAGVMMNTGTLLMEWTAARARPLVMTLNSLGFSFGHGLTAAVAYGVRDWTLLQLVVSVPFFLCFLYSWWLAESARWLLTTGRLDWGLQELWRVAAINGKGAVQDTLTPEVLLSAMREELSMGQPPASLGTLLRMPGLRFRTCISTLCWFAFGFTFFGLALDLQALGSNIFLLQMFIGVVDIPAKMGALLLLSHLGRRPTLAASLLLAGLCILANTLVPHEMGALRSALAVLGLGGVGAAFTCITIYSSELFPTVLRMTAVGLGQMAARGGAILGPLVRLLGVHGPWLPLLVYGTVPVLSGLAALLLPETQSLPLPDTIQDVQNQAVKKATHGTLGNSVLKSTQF
Nature of the assay: Saturation kinetic experiment of 14C-uric acid uptake. As to conditions: wild-type group. In kind it is cell-based.

In assay [1] the target is T2, URAT1 K393A mutant (Homo sapiens, UniProt Q96S37, K393A).
T2 sequence (Q96S37 1-553 K393A): T1 sequence (Q96S37 1-553) with K393A
Nature of the assay: 14C-uric acid binding assay with membrane protein. Conditions: 2.5 μg membrane protein, 25 μM 14C-uric acid, 30 min. The method, boiled down:
(§1)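 Membranes came from HEK293 cells transiently transfected (Lipofectamine 3000) with sequence-confirmed site-directed K393 mutant hURAT1 plasmids; control membranes came from cells transfected with pECFP empty vector. Cells were harvested in ice-cold 25 mM HEPES pH 7.3 with 125 mM sodium gluconate, and membranes were extracted with a kit. Protein was incubated at room temperature, then rapid-filtered, washed with ice-cold DPBS, dissolved in 0.1 M NaOH and scintillation-counted. n = 3, mean ± SD.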

Assay [2] addresses T3, URAT1 K393D mutant (Homo sapiens, UniProt Q96S37, K393D).
T3 sequence (Q96S37 1-553 K393D): T1 sequence (Q96S37 1-553) with K393D
Nature of the assay: 14C-uric acid uptake assay in transfected HEK293 cells. In kind it is cell-based. As to conditions: K393D, HEK293 cells.

Assay [3] deals with T3, URAT1 K393D mutant. Nature of the assay: 14C-uric acid binding assay with membrane protein. As to conditions: 2.5 μg membrane protein, 25 μM 14C-uric acid, 30 min. The method, boiled down: as §1
A further assay addresses T4, URAT1 K393R mutant (Homo sapiens, UniProt Q96S37, K393R).
T4 sequence (Q96S37 1-553 K393R): T1 sequence (Q96S37 1-553) with K393R
Nature of the assay: Competitive inhibition test of unlabeled uric acid on 14C-uric acid uptake. In kind it is cell-based.

Assay [4] deals with T2, URAT1 K393A mutant. As to the kind of experiment: 14C-uric acid uptake assay in transfected HEK293 cells. In kind it is cell-based. As to conditions: K393A, HEK293 cells.

The values below come from publication PMC9521027 (ACS Omega, 2022).

Changes are numbered by the printed parent chain.

Broadly, the IC50 is the point on the concentration scale where inhibition reaches its midpoint. `O=c1[nH]c(=O)c2[nH]c(=O)[nH]c2[nH]1` [uric acid]: the “Vmax” value at URAT1 WT came out at 654.12 µM. Also, the “14C-uric acid binding compared with WT” value on URAT1 K393A mutant [1] and on URAT1 K393D mutant [3] was “significant loss” throughout. The “14C-urate transport capacity lost compared with WT” value at URAT1 K393D mutant [2] and on URAT1 K393A mutant [4] was 70–80% each time. For the same compound, the IC50 on URAT1 K393R mutant came out at 113 ± 10.1 µM.
